Experimental data published in ChEMBL document CHEMBL2029236, “Tubulin binding, protein-bound conformation in solution, and antimitotic cellular profiling of noscapine and its derivatives” (J Med Chem, 2012).
Values belong to the molecule of their own block, whether it stands above or below them. The source made the active and inactive calls. No cut-off for these calls is given here.

Columns and labels:
SMMC-7721 = experiment: Antiproliferative activity against human SMMC7721 after 72 hrs by CellTiter Glo assay; format: functional, cell-based; details: SMMC-7721, 72 h
Summary of the method: (§1)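 Cell viability assay in hepatocellular carcinoma cell lines; IC50 values derived from concentration–response data and reported in nM.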

[1] = Antiproliferative activity against human MHCC97H after 72 hrs by CellTiter Glo assay; format: functional; summary of the method: as §1
[2] = Cell cycle arrest in human PLC/PRF/5 cells assessed as accumulation at G1 phase after 24 hrs by FACS analysis (reference value: 66.8%); format: functional, cell-based
[3] = Antiproliferative activity against human PLC/PRF/5 cells; format: functional, cell-based; summary of the method: as §1
Huh-7 = experiment: Antiproliferative activity against human HuH7 after 72 hrs by CellTiter Glo assay; format: functional, cell-based; details: Huh-7, 72 h; summary of the method: as §1
[4] = Cell cycle arrest in human PLC/PRF/5 cells assessed as accumulation at sub-G1 phase after 24 hrs by FACS analysis (reference value: 1.4%); format: functional, cell-based
SNU-398 [5] = experiment: Cell cycle arrest in human SNU398 cells assessed as accumulation at G2 phase after 24 hrs by FACS analysis (reference value: 38.2%); format: functional
HepG2 = experiment: Antiproliferative activity against human HepG2 after 72 hrs by CellTiter Glo assay; format: functional, cell-based; details: HepG2, 72 h; summary of the method: as §1
SNU-398 [6] = experiment: Antiproliferative activity against human SNU398 after 72 hrs by CellTiter Glo assay; format: functional, cell-based; details: SNU-398, 72 h; summary of the method: as §1
SNU-475 = experiment: Antiproliferative activity against human SNU475 after 72 hrs by CellTiter Glo assay; format: functional, cell-based; details: SNU-475, 72 h; summary of the method: as §1
SNU-423 = experiment: Antiproliferative activity against human SNU423 after 72 hrs by CellTiter Glo assay; format: functional, cell-based; details: SNU-423, 72 h; summary of the method: as §1
SNU-398 [7] = experiment: Antiproliferative activity against human SNU398 cells; format: functional, cell-based; summary of the method: as §1
SNU-398 [8] = experiment: Cell cycle arrest in human SNU398 cells assessed as accumulation at G1 phase after 24 hrs by FACS analysis (reference value: 55.8%); format: functional
SNU-449 = experiment: Antiproliferative activity against human SNU449 after 72 hrs by CellTiter Glo assay; format: functional, cell-based; details: SNU-449, 72 h; summary of the method: as §1
[9] = Antiproliferative activity against human JHH4 after 72 hrs by CellTiter Glo assay; format: functional; summary of the method: as §1
[10] = Antiproliferative activity against human SNU182 after 72 hrs by CellTiter Glo assay; format: functional, cell-based; details: SNU-182, 72 h; summary of the method: as §1
Bel-7402 = experiment: Antiproliferative activity against human Bel7402 after 72 hrs by CellTiter Glo assay; format: functional, cell-based; details: Bel-7402, 72 h; summary of the method: as §1
[11] = Antiproliferative activity against human JHH7 after 72 hrs by CellTiter Glo assay; format: functional; summary of the method: as §1
[12] = Antiproliferative activity against human PLC/PRF/5 after 72 hrs by CellTiter Glo assay; format: functional; details: PLC-PRF-5, 72 h; summary of the method: as §1
[13] = Antiproliferative activity against human JHH2 after 72 hrs by CellTiter Glo assay; format: functional; summary of the method: as §1
[14] = Antiproliferative activity against human Hep3B after 72 hrs by CellTiter Glo assay; format: functional, Hep 3B2; summary of the method: as §1
SNU-387 = experiment: Antiproliferative activity against human SNU387 after 72 hrs by CellTiter Glo assay; format: functional, cell-based; details: SNU-387, 72 h; summary of the method: as §1
[15] = Cell cycle arrest in human PLC/PRF/5 cells assessed as accumulation at G2 phase after 24 hrs by FACS analysis (reference value: 26.1%); format: functional, cell-based
Bos taurus [16] = species on record: Bos taurus; experiment: Inhibition of calf brain tubulin assembly at 10 uM by fluorometry in presence of pironetin
Bos taurus [17] = species on record: Bos taurus; experiment: Binding affinity to calf brain tubulin alpha/beta heterodimer assessed as increase in proton signal at […] by STD NMR analysis
Summary of the method: (§2)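 STD NMR with freshly prepared tubulin α/β heterodimer. Ligand:protein molar ratio 30:1 ([…], […]). Read-out: enhancement of ligand proton signals in STD spectra versus an off-resonance reference spectrum acquired without protein irradiation.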

Bos taurus [18] = species on record: Bos taurus; experiment: Inhibition of calf brain tubulin assembly at 10 uM by fluorometry in presence of noscapine
Bos taurus [19] = species on record: Bos taurus; experiment: Binding affinity to calf brain tubulin alpha/beta heterodimer assessed as increase in proton signal at […] by STD NMR analysis in the presence of noscapine; summary of the method: as §2
[20] = Cell cycle arrest in human PLC/PRF/5 cells assessed as accumulation at sub-G1 phase at 2 uM after 24 hrs by FACS analysis (reference value: 1.4%); format: functional, cell-based
Bos taurus [21] = species on record: Bos taurus; experiment: Binding affinity to calf brain tubulin alpha/beta heterodimer by NOE method; format: tissue-based
Summary of the method: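 Transferred NOE (TR-NOESY) of ligand with tubulin α/β heterodimer at 500 MHz, 298 K. The sign of the NOE cross-peaks is compared between ligand with tubulin and free ligand. Bound conformation derived with molecular mechanics.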

Bos taurus [22] = species on record: Bos taurus; experiment: Inhibition of calf brain tubulin assembly at 10 uM by fluorometry in presence of podophyllotoxin
SNU-398 [23] = experiment: Cell cycle arrest in human SNU398 cells assessed as accumulation at G1 phase at 2 uM after 24 hrs by FACS analysis (reference value: 55.8%); format: functional
Bos taurus [24] = species on record: Bos taurus; experiment: Inhibition of calf brain tubulin assembly at 10 uM by fluorometry in presence of gossipol
[25] = Metabolic stability in microsomes assessed as compound remaining; format: ADME, Microsome
SNU-398 [26] = experiment: Cell cycle arrest in human SNU398 cells assessed as accumulation at sub-G1 phase at 2 uM after 24 hrs by FACS analysis (reference value: 1.2%); format: functional
SNU-398 [27] = experiment: Cell cycle arrest in human SNU398 cells assessed as accumulation at G2 phase at 2 uM after 24 hrs by FACS analysis (reference value: 38.2%); format: functional
Bos taurus [28] = species on record: Bos taurus; experiment: Binding affinity to calf brain tubulin assessed as increase in fluorescence at 10 uM by fluorometry relative to control
Summary of the method: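 Fluorescence emission spectra of 10 μM ligand with and without 10 μM tubulin in 10 mM sodium phosphate, 0.1 mM GTP, pH 7.0, 25 °C. Emission intensity (425 nm maximum) and anisotropy were compared between bound and unbound ligand.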

Bos taurus [29] = species on record: Bos taurus; experiment: Binding affinity to calf brain tubulin assessed as increase in fluorescence at 10 uM by fluorometry in presence of Mg2+
[30] = Cell cycle arrest in human PLC/PRF/5 cells assessed as accumulation at G1 phase at 2 uM after 24 hrs by FACS analysis (reference value: 66.8%); format: functional, cell-based
[31] = Cell cycle arrest in human PLC/PRF/5 cells assessed as accumulation at G2 phase at 2 uM after 24 hrs by FACS analysis (reference value: 26.1%); format: functional, cell-based
[32] = Metabolic stability in S9 fraction assessed as compound remaining; format: ADME, subcellular
Bos taurus [33] = species on record: Bos taurus; experiment: Inhibition of calf brain tubulin assembly at 10 uM by fluorometry in presence of vinblastine
Bos taurus [34] = species on record: Bos taurus; experiment: Binding affinity to calf brain tubulin assessed as binding constant by fluorometry; format: tissue-based
Summary of the method: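 Fluorescence titration in 10 mM sodium phosphate, 0.1 mM GTP, pH 7.0, 25 °C. Ligand at 5 μM was titrated with tubulin up to 100 μM. Bound and free ligand were quantified from the change in ligand fluorescence. Binding constant fitted assuming a single site, 1:1 stoichiometry and 0.87 sites per dimer. Average of five experiments.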

[35] = Inhibition of calf brain tubulin assembly; parameters: species or system Bos taurus
Summary of the method: (§3)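 Read-out: amount of pelleted polymerized tubulin across a compound concentration range. EC50 taken at 50% reduction of the pellet. Average of three experiments.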

Bos taurus [36] = species on record: Bos taurus; experiment: Inhibition of calf brain tubulin assembly at 1 mM; summary of the method: as §3
Bos taurus [37] = species on record: Bos taurus; experiment: Inhibition of calf brain tubulin assembly at 10 uM by fluorometry in presence of isohomohalichondrin
Bos taurus [38] = species on record: Bos taurus; experiment: Inhibition of calf brain tubulin assembly at 10 uM by fluorometry in presence of nocodazole

IC50 (SMMC-7721): 6.5 nM
IC50 (Huh-7): 20 nM
IC50 (HepG2): > 100 nM
IC50 (SNU-398 [6]): < 0.13 nM
IC50 (SNU-475): 29.3 nM
IC50 (SNU-423): 18.4 nM
IC50 (SNU-398 [7]): 46.7 nM
IC50 (SNU-449): > 100 nM
IC50 (Bel-7402): 4.2 nM
IC50 (SNU-387): 40.9 nM
SMILES: CC[C@]1(O)C[C@H]2CN(CCc3c([nH]c4ccccc34)[C@@](C(=O)OC)(c3cc4c(cc3OC)N(C=O)[C@H]3[C@@](O)(C(=O)OC)[C@H](OC(C)=O)[C@]5(CC)C=CCN6CC[C@]43[C@@H]65)C2)C1 [VINCRISTINE]
IC50 [1]: 21.2 nM
Activity [2]: 12.2%
IC50 [3]: 12.7 nM
Activity [4]: 11.8%
Activity (SNU-398 [5]): 64.5%
Activity (SNU-398 [8]): 17.1%
IC50 [9]: 7.2 nM
IC50 [10]: 35.9 nM
IC50 [11]: 28.2 nM
IC50 [12]: 22.1 nM
IC50 [13]: > 100 nM
IC50 [14]: > 100 nM
Activity [15]: 68.4%

SMILES: COc1ccc2c(c1N)C(=O)O[C@@H]2[C@H]1c2c(cc3c(c2OC)OCO3)CCN1C
IC50 (SMMC-7721): 109 nM
IC50 [1]: 351 nM
IC50 [3]: 237 nM
inhibition (Bos taurus [16]): Active
inhibition (Bos taurus [17]): Active
IC50 (Huh-7): 218 nM
inhibition (Bos taurus [18]): Active
inhibition (Bos taurus [19]): Active
Activity [20]: 8.4%
Activity (Bos taurus [21]): Active
inhibition (Bos taurus [22]): Active
Activity (SNU-398 [23]): 22.9%
inhibition (Bos taurus [24]): Active
IC50 (HepG2): > 1000 nM
Stability [25]: < 5%
Activity (SNU-398 [26]): 13.8%
Activity (SNU-398 [27]): 59.8%
IC50 (SNU-398 [6]): 324 nM
fold change (FC) (Bos taurus [28]): 11
Activity (Bos taurus [29]): Active
Activity [30]: 18%
IC50 (SNU-475): 584 nM
Activity [31]: 67%
Stability [32]: < 5%
IC50 (SNU-423): 226 nM
IC50 (SNU-398 [7]): 94.3 nM
inhibition (Bos taurus [33]): Active
Activity (Bos taurus [34]): 1.15 ×10⁵ /M
IC50 (SNU-449): 283 nM
EC50 [35]: 1200 nM
IC50 [9]: 107 nM
IC50 [10]: 508 nM
inhibition (Bos taurus [36]): 50%
inhibition (Bos taurus [37]): Active
IC50 (Bel-7402): 78.4 nM
IC50 [11]: 318 nM
inhibition (Bos taurus [38]): inactive
IC50 [12]: 278 nM
IC50 [13]: > 1000 nM
IC50 [14]: > 1000 nM
IC50 (SNU-387): 59.5 nM
